Source: ChEMBL document CHEMBL4041542, “Synthesis and biological characterisation of ester and amide derivatives of fusidic acid as antiplasmodial agents” (Bioorg Med Chem Lett, 2017)

What was measured:
Plasmodium falciparum [1] = test: Antiplasmodial activity against chloroquine-sensitive Plasmodium falciparum NF54 by LDH assay; format: functional
Outline: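 In vitro test on the chloroquine-sensitive NF54 strain of P. falciparum, read out by the lactate dehydrogenase assay. Reported as IC50. Chloroquine and artesunate were included as reference drugs in all experiments.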

Plasmodium falciparum [2] = test: Antiplasmodial activity against chloroquine-resistant Plasmodium falciparum K1 by [3H]hypoxanthine incorporation assay; format: functional
Outline: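 Multidrug-resistant K1 strain of P. falciparum tested in vitro with a modified [3H]hypoxanthine incorporation assay. IC50 determined. Chloroquine and artesunate served as reference drugs in every experiment.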

CHO = test: Cytotoxicity against CHO cells; format: cell-based; conditions: Cricetulus griseus
[3] = Selectivity index, ratio of IC50 for CHO cells to IC50 for chloroquine-sensitive Plasmodium falciparum NF54; format: toxicity; conditions: hamster, read-out: Ratio IC50
Outline: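 IC50 against Chinese hamster ovary cells (cytotoxicity) was divided by IC50 against P. falciparum NF54. NF54 IC50 came from the lactate dehydrogenase assay, with chloroquine and artesunate as references.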

Plasmodium falciparum [4] = test: Potency index, ratio of fusidic acid IC50 to compound IC50 for chloroquine-sensitive Plasmodium falciparum NF54; format: functional
Outline: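 Chloroquine-sensitive P. falciparum NF54 was tested with the lactate dehydrogenase assay, using chloroquine and artesunate as reference drugs. The index is fusidic acid's IC50 divided by the compound's IC50, both against NF54.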

Plasmodium falciparum [5] = test: Potency index, ratio of fusidic acid IC50 to compound IC50 for chloroquine-resistant Plasmodium falciparum K1; format: functional
[6] = Stability of the compound assessed as Plasmodium falciparum NF54 esterase-mediated fusidic acid release at 0.5 uM up to 48 hrs by LC-MS/MS analysis; format: ADME; conditions: plasmodium falciparum nf54, isolated protein

Row | SMILES | IC50 (Plasmodium falciparum [1]) | IC50 (Plasmodium falciparum [2]) | IC50 (CHO) | selectivity ratio [3] | Ratio IC50 (Plasmodium falciparum [4]) | Ratio IC50 (Plasmodium falciparum [5]) | Stability [6]
1 | CC(=O)O[C@H]1C[C@@]2(C)[C@@H](C[C@@H](O)[C@H]3[C@@]4(C)CC[C@@H](O)[C@@H](C)[C@@H]4CC[C@@]32C)/C1=C(\CCC=C(C)C)C(=O)Oc1ccc(Cl)c(Cl)c1 | 3.6 µM | 2.2 µM | 95 µM | 26 | 4 - 49 | 5 - 17 | –
2 | CCCCCCCCCCCCCCCCNC(=O)/C(CCC=C(C)C)=C1\[C@@H](OC(C)=O)C[C@@]2(C)[C@H]1C[C@@H](O)[C@H]1[C@@]3(C)CC[C@@H](O)[C@@H](C)[C@@H]3CC[C@@]12C | > 100 µM | > 13.5 µM | > 135 µM | – | – | – | –
3 | CC(=O)O[C@H]1C[C@@]2(C)[C@@H](C[C@@H](O)[C@H]3[C@@]4(C)CC[C@@H](O)[C@@H](C)[C@@H]4CC[C@@]32C)/C1=C(\CCC=C(C)C)C(=O)Oc1cc(F)cc(F)c1 | 4.7 µM | – | 96.7 µM | 21 | 4 - 49 | 5 - 17 | –
4 | CCCCCCCCOC(=O)/C(CCC=C(C)C)=C1\[C@@H](OC(C)=O)C[C@@]2(C)[C@H]1C[C@@H](O)[C@H]1[C@@]3(C)CC[C@@H](O)[C@@H](C)[C@@H]3CC[C@@]12C | 4.6 µM | 1.6 µM | 92.4 µM | 20 | 4 - 49 | 5 - 17 | –
5 | CCCCCCCCCCCCCCNC(=O)/C(CCC=C(C)C)=C1\[C@@H](OC(C)=O)C[C@@]2(C)[C@H]1C[C@@H](O)[C@H]1[C@@]3(C)CC[C@@H](O)[C@@H](C)[C@@H]3CC[C@@]12C | 13.4 µM | 4 µM | > 140 µM | > 10 | 4 - 49 | 5 - 17 | –
6 | COc1cccc(OC(=O)/C(CCC=C(C)C)=C2\[C@@H](OC(C)=O)C[C@@]3(C)[C@H]2C[C@@H](O)[C@H]2[C@@]4(C)CC[C@@H](O)[C@@H](C)[C@@H]4CC[C@@]23C)c1 | 1.8 µM | 1.3 µM | 86.4 µM | 48 | 4 - 49 | 5 - 17 | –
7 | CC(=O)O[C@H]1C[C@@]2(C)[C@@H](C[C@@H](O)[C@H]3[C@@]4(C)CC[C@@H](O)[C@@H](C)[C@@H]4CC[C@@]32C)/C1=C(\CCC=C(C)C)C(=O)Oc1cccc(F)c1 | 2.6 µM | 2 µM | 89.4 µM | 34 | 4 - 49 | 5 - 17 | –
8 | CCCCCCCCCCCCOC(=O)/C(CCC=C(C)C)=C1\[C@@H](OC(C)=O)C[C@@]2(C)[C@H]1C[C@@H](O)[C@H]1[C@@]3(C)CC[C@@H](O)[C@@H](C)[C@@H]3CC[C@@]12C | > 100 µM | > 14.6 µM | > 146 µM | – | – | – | –
9 | CCOC(=O)/C(CCC=C(C)C)=C1\[C@@H](OC(C)=O)C[C@@]2(C)[C@H]1C[C@@H](O)[C@H]1[C@@]3(C)CC[C@@H](O)[C@@H](C)[C@@H]3CC[C@@]12C | 3.4 µM | 2.2 µM | 65.5 µM | 19 | 4 - 49 | 5 - 17 | Stable
10 | CC(=O)O[C@H]1C[C@@]2(C)[C@@H](C[C@@H](O)[C@H]3[C@@]4(C)CC[C@@H](O)[C@@H](C)[C@@H]4CC[C@@]32C)/C1=C(\CCC=C(C)C)C(=O)Oc1cc(C)ccc1C | 3 µM | 1.4 µM | 103 µM | 34 | 4 - 49 | 5 - 17 | –
11 | CC(=O)O[C@H]1C[C@@]2(C)[C@@H](C[C@@H](O)[C@H]3[C@@]4(C)CC[C@@H](O)[C@@H](C)[C@@H]4CC[C@@]32C)/C1=C(\CCC=C(C)C)C(=O)Oc1ccc(Cl)cc1Cl | 3.5 µM | 1.7 µM | 99.7 µM | 28 | 4 - 49 | 5 - 17 | –
12 | CCCCCCCCCCCCNC(=O)/C(CCC=C(C)C)=C1\[C@@H](OC(C)=O)C[C@@]2(C)[C@H]1C[C@@H](O)[C@H]1[C@@]3(C)CC[C@@H](O)[C@@H](C)[C@@H]3CC[C@@]12C | 1.2 µM | 1.5 µM | > 146 µM | > 122 | 4 - 49 | 5 - 17 | –
13 | CC(=O)O[C@H]1C[C@@]2(C)[C@@H](C[C@@H](O)[C@H]3[C@@]4(C)CC[C@@H](O)[C@@H](C)[C@@H]4CC[C@@]32C)/C1=C(\CCC=C(C)C)C(=O)Oc1cc(Cl)cc(Cl)c1 | 2 µM | 1.1 µM | 81.9 µM | 41 | 4 - 49 | 5 - 17 | –
14 | CCCCCCCCCCCCCCCCOC(=O)/C(CCC=C(C)C)=C1\[C@@H](OC(C)=O)C[C@@]2(C)[C@H]1C[C@@H](O)[C@H]1[C@@]3(C)CC[C@@H](O)[C@@H](C)[C@@H]3CC[C@@]12C | > 100 µM | > 13.5 µM | > 135 µM | – | – | – | –
15 | CC(=O)O[C@H]1C[C@@]2(C)[C@@H](C[C@@H](O)[C@H]3[C@@]4(C)CC[C@@H](O)[C@@H](C)[C@@H]4CC[C@@]32C)/C1=C(\CCC=C(C)C)C(=O)Oc1cccc(Cl)c1 | 1.4 µM | 1.2 µM | 87.7 µM | 63 | 4 - 49 | 5 - 17 | –
16 | CC(=O)O[C@H]1C[C@@]2(C)[C@@H](C[C@@H](O)[C@H]3[C@@]4(C)CC[C@@H](O)[C@@H](C)[C@@H]4CC[C@@]32C)/C1=C(\CCC=C(C)C)C(=O)Oc1ccc(Cl)cc1 | 2.3 µM | 1.4 µM | 71.6 µM | 31 | 20 - 28 | 12 - 14 | –
17 | CC[C@H]1CN2CCc3cc(OC)c(OC)cc3[C@@H]2C[C@@H]1C[C@H]1NCCc2cc(OC)c(OC)cc21 [EMETINE] | – | – | 0.178 µM | – | – | – | –
18 | CC(=O)O[C@H]1C[C@@]2(C)[C@@H](C[C@@H](O)[C@H]3[C@@]4(C)CC[C@@H](O)[C@@H](C)[C@@H]4CC[C@@]32C)/C1=C(\CCC=C(C)C)C(=O)Oc1ccc2ccccc2c1 | 3.2 µM | 1.7 µM | > 155 µM | > 48 | 4 - 49 | 5 - 17 | –
19 | CC(=O)O[C@H]1C[C@@]2(C)[C@@H](C[C@@H](O)[C@H]3[C@@]4(C)CC[C@@H](O)[C@@H](C)[C@@H]4CC[C@@]32C)/C1=C(\CCC=C(C)C)C(=O)Oc1ccc(F)cc1 | 2.9 µM | 1.4 µM | 79.4 µM | 27 | 20 - 28 | 12 - 14 | –
20 | CC(=O)O[C@H]1C[C@@]2(C)[C@@H](C[C@@H](O)[C@H]3[C@@]4(C)CC[C@@H](O)[C@@H](C)[C@@H]4CC[C@@]32C)/C1=C(\CCC=C(C)C)C(=O)Oc1ccc(Br)cc1 | 2.1 µM | 1.6 µM | 95.3 µM | 45 | 20 - 28 | 12 - 14 | –
21 | CCCCOC(=O)/C(CCC=C(C)C)=C1\[C@@H](OC(C)=O)C[C@@]2(C)[C@H]1C[C@@H](O)[C@H]1[C@@]3(C)CC[C@@H](O)[C@@H](C)[C@@H]3CC[C@@]12C | 2.9 µM | 1.5 µM | 37.4 µM | 13 | 4 - 49 | 5 - 17 | –
22 | C[C@H]1[C@H](OC(=O)CCC(=O)O)O[C@@H]2O[C@@]3(C)CC[C@H]4[C@H](C)CC[C@@H]1[C@@]24OO3 [ARTESUNATE] | 0.0093 µM | 0.0026 µM | – | – | – | – | –
23 | CC(=O)O[C@H]1C[C@@]2(C)[C@@H](C[C@@H](O)[C@H]3[C@@]4(C)CC[C@@H](O)[C@@H](C)[C@@H]4CC[C@@]32C)/C1=C(\CCC=C(C)C)C(=O)Oc1ccccc1 | 2.4 µM | 1.4 µM | 99.4 µM | 41 | 20 - 28 | 12 - 14 | Stable
24 | CC(=O)O[C@H]1C[C@@]2(C)[C@@H](C[C@@H](O)[C@H]3[C@@]4(C)CC[C@@H](O)[C@@H](C)[C@@H]4CC[C@@]32C)/C1=C(\CCC=C(C)C)C(=O)Oc1cccc(Br)c1 | 2.6 µM | 1.6 µM | 98.3 µM | 38 | 4 - 49 | 5 - 17 | –
25 | CCCCCCCCCCCCCCOC(=O)/C(CCC=C(C)C)=C1\[C@@H](OC(C)=O)C[C@@]2(C)[C@H]1C[C@@H](O)[C@H]1[C@@]3(C)CC[C@@H](O)[C@@H](C)[C@@H]3CC[C@@]12C | > 100 µM | > 14 µM | > 140 µM | – | – | – | –
26 | CC(=O)O[C@H]1C[C@@]2(C)[C@@H](C[C@@H](O)[C@H]3[C@@]4(C)CC[C@@H](O)[C@@H](C)[C@@H]4CC[C@@]32C)/C1=C(\CCC=C(C)C)C(=O)Oc1ccc(C)cc1C | 2.4 µM | 1.4 µM | 98.9 µM | 41 | 4 - 49 | 5 - 17 | –
